2 compounds from article PMC3991427 (Angewandte Chemie (International ed. in English), 2014) can be followed below.

For the assay, the system named is MCF-7 breast cancer cells. The format is cell-based. The conditions noted are these: broad compound screen at 10 μM, compared with (+)-21. The method, boiled down: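 Single-concentration screen: each test compound at 10 μM, run in parallel against MCF-7 breast cancer cells and non-tumorigenic MCF-10A breast cells. The assay is proliferation-based, and the read-out is relative cell number after treatment, expressed as a percentage. Selectivity is judged by comparing the MCF-7 response with the MCF-10A response.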

Take `c1ccsc1` [compound 28, thiophene]: the “inhibition of cell proliferation / cell growth (in words)” value is listed as “did not inhibit cell growth”.

As to `c1ccc2sccc2c1` [compound 29, benzothiophene], the “inhibition of cell proliferation / cell growth (in words)” value is on record as “did not inhibit cell growth”.
